Results published in PMC3558982 (Chemical science (Royal Society of Chemistry : 2010), 2013).
Read-outs that look alike come from different tables or passages of the source.

Columns and labels:
Ddp1 = conditions: 30 minutes at 37 °C; ref 22c; cited from earlier work
[1] = Stability in aqueous solution at room temperature; assay type: physicochemical; conditions: for decomposition in aqueous solution: neutral pH, 40 days at room temperature
Ddp1 phosphohydrolase = Ddp1 phosphohydrolase (Saccharomyces cerevisiae, UniProt Q99321); assay: Inhibition of His-Ddp1 mediated Ap5A hydrolysis; assay type: biochemical, yeast; conditions: for inhibition profile of Ddp1 mediated Ap5A hydrolysis (in words): compared with 5PP-IP5, Figures 5b and S4
Ddp1 phosphohydrolase, sequence (Q99321 whole entry): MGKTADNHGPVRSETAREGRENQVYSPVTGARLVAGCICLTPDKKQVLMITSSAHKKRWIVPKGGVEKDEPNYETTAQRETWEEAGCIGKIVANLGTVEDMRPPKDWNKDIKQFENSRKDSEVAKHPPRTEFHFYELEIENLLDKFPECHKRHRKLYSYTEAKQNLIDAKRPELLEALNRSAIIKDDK

protein kinase Akt = protein kinase Akt (Homo sapiens, UniProt P31749); assay: Inhibition of Akt phosphorylation at threonine 308 by PDK1; assay type: biochemical
protein kinase Akt, sequence (P31749 whole entry): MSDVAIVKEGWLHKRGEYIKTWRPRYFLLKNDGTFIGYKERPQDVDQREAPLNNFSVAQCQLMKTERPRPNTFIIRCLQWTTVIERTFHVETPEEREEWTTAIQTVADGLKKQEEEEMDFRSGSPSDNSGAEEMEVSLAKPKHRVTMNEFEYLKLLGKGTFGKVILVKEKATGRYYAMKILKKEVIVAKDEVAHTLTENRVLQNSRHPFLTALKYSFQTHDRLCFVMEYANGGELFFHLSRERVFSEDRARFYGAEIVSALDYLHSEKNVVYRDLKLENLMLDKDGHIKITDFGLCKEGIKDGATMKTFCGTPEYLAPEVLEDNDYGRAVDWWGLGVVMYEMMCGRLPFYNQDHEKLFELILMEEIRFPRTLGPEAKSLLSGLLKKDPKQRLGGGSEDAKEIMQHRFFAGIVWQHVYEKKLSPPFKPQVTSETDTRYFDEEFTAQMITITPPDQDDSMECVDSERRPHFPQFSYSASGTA
In short: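 Akt Thr308 phosphorylation was detected by Western blot with a phosphospecific antibody, with a total-Akt blot as loading control. IC50 was determined in three independent experiments.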

[2] = 1H and 31P NMR titration in D2O; assay type: physicochemical; conditions: D2O with 140mM K+, 10mM Na+, 1mM Mg2+, room temperature

| SMILES | decomposition in aqueous solution [1] | inhibition profile of Ddp1 mediated Ap5A hydrolysis (in words) (Ddp1 phosphohydrolase) | pD of ring inversion (conformational change) [2] | hydrolysis by Ddp1 (Ddp1) | further results |
| --- | --- | --- | --- | --- | --- |
| O=P(O)(O)OC1[C@@H](OP(=O)(O)O)[C@@H](OP(=O)(O)O)C(OP(=O)(O)OP(=O)(O)O)[C@H](OP(=O)(O)O)[C@H]1OP(=O)(O)O (stereo partly shown) [1PP-IP5] | – | – | – | completely hydrolysed to IP6 | – |
| O=P(O)(O)OC1C(OP(=O)(O)O)C(OP(=O)(O)O)C(OP(=O)(O)O)C(OP(=O)(O)O)C1OP(=O)(O)O (stereo not shown) [IP6, inositol hexakisphosphate, reference compound] | – | – | – | – | IC50 in Ddp1 Ap5A hydrolysis relative to 5PP-IP5 (Ddp1 phosphohydrolase; data not shown): more than ten times higher |

Second part, led by results:

| decomposition in aqueous solution [1] | inhibition profile of Ddp1 mediated Ap5A hydrolysis (in words) (Ddp1 phosphohydrolase) | pD of ring inversion (conformational change) [2] | SMILES | hydrolysis by Ddp1 (Ddp1) | further results |
| --- | --- | --- | --- | --- | --- |
| no signs of decomposition | very similar inhibition profiles | – | O=P(O)(O)CP(=O)(O)O[C@@H]1[C@@H](OP(=O)(O)O)[C@H](OP(=O)(O)O)[C@H](O)[C@H](OP(=O)(O)O)[C@H]1OP(=O)(O)O [5PCP-IP4] | – | – |
| no signs of decomposition | very similar inhibition profiles | ~8.8 | O=P(O)(O)CP(=O)(O)O[C@H]1[C@H](OP(=O)(O)O)[C@@H](OP(=O)(O)O)[C@@H](OP(=O)(O)O)[C@@H](OP(=O)(O)O)[C@@H]1OP(=O)(O)O [5PCP-IP5] | – | decomposition at low or high pD ([1]; pD 2.0 or 13.0, 40 days at room temperature): no detectable decomposition; IC50 (protein kinase Akt; read-out: IC50, inhibition of Akt phosphorylation at threonine 308, purified inactive Akt and activated PDK1, three independent experiments): 129 nM |
| – | – | ~8.8 | O=P(O)(O)O[C@H]1[C@@H](OP(=O)(O)O)[C@H](OP(=O)(O)O)[C@@H](OP(=O)(O)OP(=O)(O)O)[C@H](OP(=O)(O)O)[C@H]1OP(=O)(O)O [5PP-IP5, reference compound] | no signs of hydrolysis | IC50 (protein kinase Akt): 217 nM; IC50 (Ddp1 phosphohydrolase): 2500 nM |
